The values below come from article PMC7881813 (The Indian Journal of Medical Research, 2020).

Data set [1] deals with EAC-bearing mice. Nature of the data set: Survivability study. The following applies: respective IC50 dosages, n=10. It counts as in vivo, mouse. The gist of the method:
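EAC-bearing mice (1×10⁶ cells intraperitoneally), ten per group, treated beginning 24 h after inoculation. Survival days recorded. ILS% = (T−C)/C×100, with T the survival days of treated mice and C those of untreated mice. Kaplan–Meier survival analysis.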

For data set [2], the system named is EAC-bearing mice. Kind of data set: Haematological parameters of EAC-bearing mice. It counts as in vivo, mouse. The following applies: for Effect on haematological counts (in words): respective IC50 dosage; for Hb / Platelets / RBC / WBC: treatment at IC50 dose, mean±SD n=6. In outline:
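Female Swiss albino mice (7–8 wk) inoculated intraperitoneally with 1×10⁶ EAC cells on day 0, then treated on days 1–10. After 4 h fasting, heparinised cardiac blood collected. Haemoglobin by Sahli's method; RBC, WBC and platelets on an automated haematology analyser. Mean±SD, six mice per group.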

The test system of data set [3] is MCF-7 cells. Nature of the data set: MTT assay for IC50 determination, MCF-7. It counts as cell-based. The following applies: Homo sapiens, MCF7, read-out: IC50 for MCF-7.
Data set [4] concerns MDA-MB-231 cells. Kind of data set: MTT assay for IC50 determination, MDA-MB-231. It counts as cell-based. The following applies: Homo sapiens, MDA-MB-231, read-out: IC50 for MDA-MB-231. Background: Tetrazolium assays rely on reduction of a dye to a coloured formazan, in cell work by metabolically active cells.
The next data set concerns EAC cells. Kind of data set: In vivo IC50 determination in EAC cells by trypan blue dye exclusion. The following applies: Mus musculus, 24 h, read-out: IC50 (50 per cent lethality of EAC cells) in vivo.
Data set [5] deals with EAC-bearing mice. Kind of data set: Hepatotoxicity and kidney toxicity parameters of EAC-bearing mice. Type of data set: in vivo, mouse. The following applies: treatment at IC50 dosage; for ALP / ALT / AST / Creatinine / Urea: EAC-bearing mice, mean±SD n=6.
For data set [6], the system named is normal cells (fibroblast). Kind of data set: Comet assay, normal fibroblast. Type of data set: cell-based, mouse. The following applies: highest dose of 40 μM. In outline:
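Mouse fibroblasts treated with XD 24 h after seeding and harvested 48 h later. Alkaline comet assay: cells in low-melt agarose layers, overnight lysis at 4°C at pH 10.0, electrophoresis at pH 13.1 for 30 min (300 mA, 20 V), neutralisation, ethidium bromide stain. Fluorescence microscopy; damaged-cell per cent and tail length from 150–200 cells per slide.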

For data set [7], the system named is MCF-7 cells. Kind of data set: Comet assay, MCF-7 cells. The following applies: MCF-7, XD 1 μM. Type of data set: cell-based, human. In outline:
(§1)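 Alkaline comet assay, about 10⁴ cells/slide in 1% low-melt agarose over normal agarose, capped with 0.5% low-melt agarose. Lysis overnight at 4°C (2.5 M NaCl, 100 mM Na₂-EDTA, 10 mM Tris, 1% Triton X-100, 10% DMSO, pH 10.0). Electrophoresis at pH 13.1, 30 min, 300 mA, 20 V. Tris neutralisation, ethidium bromide staining. Per cent damaged cells among 150–200 scored per slide.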

For data set [8], the system named is EAC, MCF-7 and MDA-MB-231 cells. Nature of the data set: TUNEL assay. The following applies: in vivo and in vitro models, vs control. Type of data set: cell-based. The gist of the method:
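EAC cells recovered from the peritoneum of mice after 10 days of XD dosing, PBS-washed, smeared and fixed in 4% paraformaldehyde. MCF-7 and MDA-MB-231 cells grown on coverslips and fixed in paraformaldehyde. Fluorescein in situ cell-death (TUNEL) kit used per manufacturer; positive cells imaged by fluorescence microscopy at ×20.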

Data set [9] shares this test system. Nature of the data set: DNA fragmentation assay. Type of data set: cell-based. The following applies: XD at respective IC50 dosage (8.1, 1 and 5 μM).
The next data set has as its system normal mice. Nature of the data set: Chronic toxicity study with therapeutic dosage of XD. It counts as in vivo, mouse. The following applies: 8 μM, oral, 40 days, data not shown. In outline:
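Normal mice dosed orally with XD for 40 days; controls got 0.9% saline. After 4 h fasting, blood drawn by cardiac puncture, clotted, spun at 2000×g for 15 min, serum held at −20°C. ALT, ALP, urea and creatinine measured on an automated clinical chemistry analyser.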

Data set [10] deals with EAC, MCF-7 and MDA-MB-231 cells. Nature of the data set: Cell cycle phase distribution by flow cytometry. Type of data set: cell-based. The following applies: 10 days of treatment in vivo and 48 h in vitro, vs control. The gist of the method: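 EAC cells taken from mice 10 days after daily XD dosing (days 1–10 after intraperitoneal inoculation with 1×10⁶ cells), PBS-washed and haemocytometer-counted. […] Cell-cycle distribution, including SubG0, by flow cytometry. Repeated at least three times.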
Background: A flow cytometer gives signals particle by particle.

The test system of data set [11] is MDA-MB-231 cells. Nature of the data set: Comet assay, MDA-MB-231 cells. The following applies: MDA-MB-231, XD 5 μM. Type of data set: cell-based, human. The gist of the method: as §1
The test system of data set [12] is EAC, MCF-7 and MDA-MB-231 cells. Nature of the data set: Intracellular ROS generation. It counts as cell-based. The following applies: XD at respective IC50 (8.1, 1 and 5 μM), in vivo and in vitro, vs untreated.
The next data set deals with Bax:Bcl-2. Kind of data set: Western blot Bax:Bcl-2 ratio. It counts as cell-based. The following applies: EAC, MCF-7 and MDA-MB-231 cells, XD-treated vs control. The gist of the method:
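Whole-cell extracts prepared from control and XD-treated EAC, MCF-7 and MDA-MB-231 cells. Bax and Bcl-2 immunoblotted and the Bax:Bcl-2 ratio calculated. EAC cells came from mice dosed on days 1–10 after intraperitoneal tumour inoculation. Repeated at least three times, mean±SD.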
For orientation: Immunoblotting shows a protein as a band on a membrane.

For the next data set, the system named is normal murine fibroblast. Nature of the data set: MTT cytotoxicity on normal mouse fibroblast. It counts as cell-based. The following applies: xanthones up to highest concentration, cisplatin at 20 μM, XD at 1 and 5 μM.
Data set [13] relates to liver cytosol of EAC-bearing mice. Nature of the data set: Antioxidative enzymes and LPO in liver cytosol of EAC-bearing mice. It counts as in vivo, mouse. In outline:
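Liver from female Swiss albino mice bearing intraperitoneal EAC. After 15 days of treatment: GST in liver cytosol, rise in A340 with CDNB substrate, as CDNB-GSH conjugate formed per min per mg protein. GPx in post-mitochondrial fraction, fall in A340 after H₂O₂ addition, as nmol NADPH used per min per mg protein. Mean±SD, six per group.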

The next data set has as its system normal fibroblast. Kind of data set: Intracellular ROS generation. Type of data set: cell-based, mouse. The following applies: treatment with 50 μM.
Setting [14] is: EAC-bearing mice, XD-treated 8.1 µM.

The structures appear in SMILES notation.

On to `N.N.[Cl][Pt][Cl]` [Cisplatin, reference compound], for which the “Increase in life span of tumour-bearing mice (ILS%)” value (shortened to “Increase in life span … (ILS%)”) in the data set with EAC-bearing mice [1] came out at 36.36%. Also, in the data set with EAC-bearing mice [2], the “Effect on haematological counts (in words)” value is “lowering of RBC, Hb and platelets”; the Hb turned out to be 2.1 ± 0.4 g/dL; the Platelets was 200±2 10^3/µl; the RBC is listed as 2.7±0.6 10^6/µl. In addition, the WBC in the data set with EAC-bearing mice [2] was 35.8±0.8 10^3/µl.

What is called IC50 is the concentration needed to halve the response being measured. For `COc1cc(O)c2c(=O)c3c(OC)c(OC)ccc3oc2c1` [XA, 1-hydroxy-3,7,8-trimethoxyxanthone], in the data set on EAC-bearing mice [1], the “Increase in life span … (ILS%)” value stood at 45%. In the data set with MCF-7 cells [3], the IC50 was found to be 30 µM. Besides, in the data set with MDA-MB-231 cells [4], the half-inhibitory concentration (IC50) turned out to be 50 µM. Further, in the data set on EAC-bearing mice [2], the Hb stood at 7.5 ± 0.8 g/dL, the Platelets is 456±3 10^3/µl, the RBC is 4.15±0.4 10^6/µl and the WBC is recorded as 30.8±0.6 10^3/µl. Further, the concentration for half-maximal inhibition (IC50) with EAC cells is 48.5 µM. In the data set on EAC-bearing mice [5], this compound had an ALP of 103±3 IU/l, an ALT of 91±3 IU/l, an AST of 350±1 IU/l and a Creatinine of 1.7 ± 0.09 mg/dL. The Urea with EAC-bearing mice [5] is 71 ± 8 mg/dL.

As for `COc1cc(O)c2c(=O)c3c(O)ccc(OC)c3oc2c1` [XB, 1,8-dihydroxy-3,5-dimethoxyxanthone], the “Increase in life span … (ILS%)” value in the data set with EAC-bearing mice [1] turned out to be 63%. The concentration for half-maximal inhibition (IC50) with MCF-7 cells [3] was found to be 25 µM. Besides, the half-maximal inhibitory concentration (IC50) in the data set on MDA-MB-231 cells [4] was 30 µM. Besides, in the data set with EAC-bearing mice [2], the Hb is 7.4 ± 0.5 g/dL, the Platelets is given as 596±4 10^3/µl, the RBC was 4.75±0.3 10^6/µl and the WBC was 24.6±0.6 10^3/µl. Besides, the IC50 in the data set on EAC cells came out at 48.5 µM. In addition, in the data set on EAC-bearing mice [5], the ALP is reported as 160±5 IU/l, the ALT came to 93±4 IU/l, the AST turned out to be 335±8 IU/l and the Creatinine was 1.1 ± 0.09 mg/dL. Moreover, in the data set on EAC-bearing mice [5], the Urea turned out to be 67 ± 8 mg/dL.

As to `COc1cc(O)c2c(=O)c3c(OC)ccc(OC)c3oc2c1` [XC, 1-hydroxy-3,5,8-trimethoxyxanthone], the “Increase in life span … (ILS%)” value in the data set with EAC-bearing mice [1] is given as 81%. For the same compound, the IC50 in the data set with MCF-7 cells [3] was 8 µM. Besides, the half-maximal inhibitory concentration (IC50) with MDA-MB-231 cells [4] turned out to be 25 µM. Further, in the data set on EAC-bearing mice [2], the Hb stood at 7.9 ± 0.9 g/dL, the Platelets is 441±2 10^3/µl, the RBC is given as 5.75±0.2 10^6/µl and the WBC was 27.2±0.8 10^3/µl. Besides, the IC50 in the data set with EAC cells turned out to be 32.4 µM. Also, in the data set with EAC-bearing mice [5], the ALP came out at 106±2 IU/l, the ALT was found to be 85±5 IU/l, the AST came to 355±9 IU/l and the Creatinine was determined as 1.2 ± 0.09 mg/dL. For the same compound, the Urea with EAC-bearing mice [5] was 79 ± 8 mg/dL.

As for `COc1cc(O)c2c(=O)c3c(O)ccc(O)c3oc2c1` [XD, 1,5,8-trihydroxy-3-methoxyxanthone], the “DNA damage in normal cells (comet assay)” value in data set [6] was “no DNA damage was seen in normal cells”. Also, in the data set with EAC-bearing mice [1], the “Increase in life span … (ILS%)” value amounted to 140%. In addition, in the data set with MCF-7 cells [7], the “per cent of damaged cells (comet assay)” value was found to be 65 per cent. Besides, in data set [8], the “Apoptosis by TUNEL assay” value is on record as “significant apoptosis”. In addition, in the data set on MCF-7 cells [3], the IC50 came to 1 µM. The DNA fragmentation result in data set [9] is given as “smearing pattern”. Moreover, the half-maximal inhibitory concentration (IC50) with MDA-MB-231 cells [4] was determined as 5 µM. Also, in the data set with normal mice, the “Chronic toxicity (liver and kidney toxicity parameters)” value is “did not show any toxicity”. The SubG0 population result in data set [10] was “significantly (P<0.001) increase”. For the same compound, in the data set with MDA-MB-231 cells [11], the “per cent of damaged cells (comet assay)” value stood at 67 per cent. In the data set on EAC-bearing mice [2], the “Effect on haematological counts (in words)” value is “lower WBC and platelet counts back to normal level”; the Hb is 10 ± 2 g/dL; the Platelets was 341±8 10^3/µl; the RBC was 5.05±0.5 10^6/µl. In addition, the WBC with EAC-bearing mice [2] is given as 17.2±0.2 10^3/µl. For the same compound, the half-inhibitory concentration (IC50) with EAC cells was 8.1 µM. In addition, in data set [12], the ROS level result is “significantly (P<0.001) increased”. Moreover, the “intracellular Bax:Bcl-2 ratio” value in the data set on Bax:Bcl-2 was “significant (P<0.001) augmentation”. Further, the “Effect on normal murine fibroblast” value in the data set with normal murine fibroblast was “without affecting the normal cells”. In data set [13] (Drug control group), the CAT is given as 0.4±0.06 units/mg, the GPx was found to be 8.28 ± 0.6 nmol/mg, the GSH stood at 2.6 ± 0.3 nmol/mg and the GST was 8 ± 0.6 nmol/mg. Moreover, in [13] (Drug control group), the LPO worked out at 1.6 ± 0.09 mol/mg and the SOD worked out at 17±6 units/mg. In data set [13] (setting [14]), this compound returned a GPx of 9.9 ± 2 nmol/mg, a GSH of 5.72 ± 1 nmol/mg, a GST of 15 ± 5 nmol/mg and an LPO of 1.8 ± 0.09 mol/mg. In data set [13] (setting [14]), this compound yielded an SOD of 35±0.8 units/mg. In addition, in the data set with EAC-bearing mice [5], the ALP turned out to be 57.2±2 IU/l, the ALT worked out at 79±2 IU/l, the AST was 205±5 IU/l and the Creatinine was 0.7 ± 0.09 mg/dL. In the data set with EAC-bearing mice [5], this compound displayed a Urea of 41 ± 8 mg/dL. Moreover, the “Liver and kidney toxicity parameters in tumour-bearing mice” value in the data set on EAC-bearing mice [5] (compared to normal mice) is “almost back to normal”. Further, the “ROS generation in normal fibroblast” value in the data set on normal fibroblast is reported as “augmentation of ROS generation was not seen”.
